ChEMBL document CHEMBL4177546, “Development of a Selective Inhibitor of Protein Arginine Deiminase 2” (J Med Chem, 2017)

Tests used:
Homo sapiens [1] = species: Homo sapiens; experiment: Selectivity ratio of Kinact/Ki for recombinant full length N-terminal GST-tagged human PAD4 expressed in Escherichia coli Rosetta to Kinact/Ki for recombinant His6-tagged PAD3 (unknown origin)
In short: (§1)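 Enzyme at 2.0 μM (PAD1, PAD2, PAD4) or 5.0 μM (PAD3) incubated at 37 °C with various inhibitor concentrations in 50 mM HEPES, 10 mM CaCl₂, 2 mM DTT, pH 7.6. Timed aliquots moved into substrate mix: 10 mM BAEE, or 10 mM BAA for PAD3. […] Selectivity ratios taken from these values.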

Homo sapiens [2] = species: Homo sapiens; experiment: Selectivity ratio of Kinact/Ki for recombinant His6-tagged PAD1 (unknown origin) to Kinact/Ki for recombinant His6-tagged PAD3 (unknown origin); in short: as §1
Homo sapiens [3] = species: Homo sapiens; experiment: Selectivity ratio of Kinact/Ki for recombinant human PAD2 expressed in Escherichia coli BL21(DE3)pLysS to Kinact/Ki for recombinant His6-tagged PAD3 (unknown origin); in short: as §1
Homo sapiens [4] = species: Homo sapiens; experiment: Selectivity ratio of Kinact/Ki for recombinant His6-tagged PAD1 (unknown origin) to Kinact/Ki for recombinant full length N-terminal GST-tagged human PAD4 expressed in Escherichia coli Rosetta cells; in short: as §1
Homo sapiens [5] = species: Homo sapiens; experiment: Selectivity ratio of Kinact/Ki for recombinant His6-tagged PAD3 (unknown origin) to Kinact/Ki for recombinant full length N-terminal GST-tagged human PAD4 expressed in Escherichia coli Rosetta cells; in short: as §1
Homo sapiens [6] = species: Homo sapiens; experiment: Selectivity ratio of Kinact/Ki for recombinant human PAD2 expressed in Escherichia coli BL21(DE3)pLysS cells to Kinact/Ki for recombinant full length N-terminal GST-tagged human PAD4 expressed in Escherichia coli Rosetta cells; in short: as §1
[7] = target: Protein-arginine deiminase type-2 (Homo sapiens, UniProt Q9Y2J8); experiment: Binding affinity to human PAD2 expressed in HEK293T cells assessed as protein occupancy at 25 uM preincubated for 15 mins followed by ionomycin addition measured after 1 hr in presence of CaCl2 by RIBFA probe based SDS-PAGE analysis relative to control; type: cell-based
Sequence of Protein-arginine deiminase type-2 (Q9Y2J8 whole entry): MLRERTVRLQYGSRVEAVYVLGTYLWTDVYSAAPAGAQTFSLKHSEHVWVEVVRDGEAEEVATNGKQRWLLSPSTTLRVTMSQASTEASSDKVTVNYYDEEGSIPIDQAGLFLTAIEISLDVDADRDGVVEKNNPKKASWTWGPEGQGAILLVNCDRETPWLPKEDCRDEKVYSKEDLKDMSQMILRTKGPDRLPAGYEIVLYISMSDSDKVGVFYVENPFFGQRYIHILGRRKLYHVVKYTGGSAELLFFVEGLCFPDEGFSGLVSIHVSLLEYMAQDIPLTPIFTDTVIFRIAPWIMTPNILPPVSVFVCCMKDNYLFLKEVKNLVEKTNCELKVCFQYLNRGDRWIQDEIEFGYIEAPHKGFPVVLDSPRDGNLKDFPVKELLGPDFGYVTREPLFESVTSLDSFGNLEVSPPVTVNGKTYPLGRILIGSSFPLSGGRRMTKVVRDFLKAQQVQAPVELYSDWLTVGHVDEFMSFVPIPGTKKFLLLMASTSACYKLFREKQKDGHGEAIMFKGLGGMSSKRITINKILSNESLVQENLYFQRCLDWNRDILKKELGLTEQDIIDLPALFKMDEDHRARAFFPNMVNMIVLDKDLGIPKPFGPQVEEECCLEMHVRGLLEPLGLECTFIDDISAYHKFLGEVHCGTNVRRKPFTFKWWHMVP
In short: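 Adherent HEK293T/PAD2 cells at 80–90% confluence in HBS with 2 mM CaCl₂ at 37 °C. Inhibitor (in DMSO) added for 15 min, then ionomycin (0.5 μM final) for 1 h. Cells washed and lysed in 1% Triton X-100. Lysate (2 μg/μL) labelled with RIBFA probe (2 μM) plus 2 mM CaCl₂ for 1 h at 37 °C. Gel resolved and fluorescence scanned (~546/579 nm). PAD2 occupancy expressed relative to DMSO control.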

Selectivity ratio (Homo sapiens [1])	Selectivity ratio (Homo sapiens [2])	Selectivity ratio (Homo sapiens [3])	Activity [7] [%]	SMILES	Selectivity ratio (Homo sapiens [4])	Selectivity ratio (Homo sapiens [5])	Selectivity ratio (Homo sapiens [6])
1.2	21	19		CCN1Cc2cccc(C(=O)N[C@@H](CCCNC(=N)CCl)c3nc4ccccc4n3C)c2C1=O			
				CCOc1cccc2c1nc([C@H](CCCNC(=N)CCl)NC(=O)c1cccc3c1C(=O)N(CC)C3)n2C	12	5.5	43
1.3	3.9	3.9		COc1cccc2c1nc([C@H](CCCNC(=N)CCl)NC(=O)c1cccc3c1C(=O)NC3)n2C			
				CC(C)n1c([C@H](CCCNC(=N)CF)NC(=O)c2ccccc2C(=O)O)nc2ccccc21	49	4.4	54
3.8	47	125		CCN1Cc2cccc(C(=O)N[C@@H](CCCNC(=N)CF)c3nc4cc(OC)ccc4n3C)c2C1=O			
1.3	3.9	5		CCN1Cc2cccc(C(=O)N[C@@H](CCCNC(=N)CCl)c3nc4c(OC)cccc4n3C)c2C1=O			
				COc1ccc2c(c1)nc([C@H](CCCNC(=N)CCl)NC(=O)c1cccc3c1C(=O)NC3)n2C	25	2.4	10
				CCn1c([C@H](CCCNC(=N)CCl)NC(=O)c2cccc3c2C(=O)NC3)nc2cc(OC)ccc21	21	4.4	16
		18		CCn1c([C@H](CCCNC(=N)CF)NC(=O)c2ccccc2C(=O)O)nc2ccccc21	39	1.7	31
1	4.3	1.9		Cn1c([C@H](CCCNC(=N)CCl)NC(=O)c2ccccc2C(=O)O)nc2ccccc21			
				CCn1c([C@H](CCCNC(=N)CCl)NC(=O)c2cccc3c2C(=O)NC3)nc2ccccc21	10	1.8	4.8
2.6	32	58	< 37	COc1cccc2c1nc([C@H](CCCNC(=N)CF)NC(=O)c1cccc3c1C(=O)N(C(C)C)C3)n2C			
				CCN1Cc2cccc(C(=O)N[C@@H](CCCNC(=N)CF)c3nc4ccccc4n3C(C)C)c2C1=O	10	3.4	22
				CCN1Cc2cccc(C(=O)N[C@@H](CCCNC(=N)CF)c3nc4c(OC)cccc4n3CC)c2C1=O	28	2	40
				CCN1Cc2cccc(C(=O)N[C@@H](CCCNC(=N)CCl)c3nc4cc(OC)ccc4n3C)c2C1=O	37	9.3	32
				CCn1c([C@H](CCCNC(=N)CCl)NC(=O)c2cccc3c2C(=O)NC3)nc2c(OC)cccc21	50	2.9	19
3.8	38	77	< 37	COc1cccc2c1nc([C@H](CCCNC(=N)CF)NC(=O)c1cccc3c1C(=O)N(C1CC1)C3)n2C			
				CCN1Cc2cccc(C(=O)N[C@@H](CCCNC(=N)CCl)c3nc4cc(OC)ccc4[nH]3)c2C1=O	7.8	4.1	9.1
				CCN1Cc2cccc(C(=O)N[C@@H](CCCNC(=N)CF)c3nc4ccccc4n3C)c2C1=O	6.1	1.9	11
				CCN1Cc2cccc(C(=O)N[C@@H](CCCNC(=N)CCl)c3nc4cc(OC)ccc4n3CC)c2C1=O	21	8.4	27
				COc1cccc2[nH]c([C@H](CCCNC(=N)CCl)NC(=O)c3cccc4c3C(=O)NC4)nc12	30	6.9	11
				CCN1Cc2cccc(C(=O)N[C@@H](CCCNC(=N)CCl)c3nc4ccccc4n3C(C)C)c2C1=O	11	2	6.8
				CC(C)n1c([C@H](CCCNC(=N)CCl)NC(=O)c2cccc3c2C(=O)NC3)nc2ccccc21	27	3.2	8
				CCN1Cc2cccc(C(=O)N[C@@H](CCCNC(=N)CF)c3nc4cc(OC)ccc4[nH]3)c2C1=O	4.4	3.6	6.3

Selectivity ratio (Homo sapiens [1])	Selectivity ratio (Homo sapiens [2])	Selectivity ratio (Homo sapiens [3])	Activity [7] [%]	SMILES	Selectivity ratio (Homo sapiens [4])	Selectivity ratio (Homo sapiens [5])	Selectivity ratio (Homo sapiens [6])
				CCN1Cc2cccc(C(=O)N[C@@H](CCCNC(=N)CCl)c3nc4ccccc4n3CC)c2C1=O	18	2.1	14
2.1	6.5	2.3		N=C(CCl)NCCC[C@H](NC(=O)c1cccc2c1C(=O)NC2)c1nc2ccccc2[nH]1			
2.2	7.3	3.5 to 114		COc1ccc2[nH]c([C@H](CCCNC(=N)CCl)NC(=O)c3cccc4c3C(=O)NC4)nc2c1			95
3.5	13	5.4 to 114		COc1ccc2[nH]c([C@H](CCCNC(=N)CF)NC(=O)c3cccc4c3C(=O)NC4)nc2c1			95
				CC(C)n1c([C@H](CCCNC(=N)CCl)NC(=O)c2ccccc2C(=O)O)nc2ccccc21	68	3.8	38
1	25	8.9		Cn1c([C@H](CCCNC(=N)CF)NC(=O)c2cccc3c2C(=O)NC3)nc2ccccc21			
1.4	4.3	1.5		CCN1Cc2cccc(C(=O)N[C@@H](CCCNC(=N)CCl)c3nc4ccccc4[nH]3)c2C1=O			
				CCN1Cc2cccc(C(=O)N[C@@H](CCCNC(=N)CCl)c3nc4c(OC)cccc4[nH]3)c2C1=O	5	1	2.3
				COc1cccc2c1nc([C@H](CCCNC(=N)CCl)NC(=O)c1cccc3c1C(=O)N(C(C)C)C3)n2C	3.5	1.2	4.1
				CCOc1cccc2c1nc([C@H](CCCNC(=N)CCl)NC(=O)c1cccc3c1C(=O)NC3)n2C	24	2.7	30
2.4	12	20		CC(C)n1c([C@H](CCCNC(=N)CF)NC(=O)c2cccc3c2C(=O)NC3)nc2ccccc21			
				COc1cccc2[nH]c([C@H](CCCNC(=N)CF)NC(=O)c3cccc4c3C(=O)NC4)nc12	42	3.8	8
1.2	4.3	1.6		CCn1c([C@H](CCCNC(=N)CCl)NC(=O)c2ccccc2C(=O)O)nc2ccccc21			
				CCN1Cc2cccc(C(=O)N[C@@H](CCCNC(=N)CCl)c3nc4c(OC)cccc4n3CC)c2C1=O	31	3.4	27
				CCN1Cc2cccc(C(=O)N[C@@H](CCCNC(=N)CF)c3nc4cc(OC)ccc4n3CC)c2C1=O	28	2.7	70
				COc1cccc2c1nc([C@H](CCCNC(=N)CCl)NC(=O)c1cccc3c1C(=O)N(C)C3)n2C	6.8	2.2	11
				CCn1c([C@H](CCCNC(=N)CF)NC(=O)c2cccc3c2C(=O)NC3)nc2cc(OC)ccc21	24	2.5	50
				CCOc1cccc2c1nc([C@H](CCCNC(=N)CF)NC(=O)c1cccc3c1C(=O)N(CC)C3)n2C	8.9	1	26
				Cn1c([C@H](CCCNC(=N)CF)NC(=O)c2ccccc2C(=O)O)nc2ccccc21	40	1.3	15
				Cn1c([C@H](CCCNC(=N)CCl)NC(=O)c2cccc3c2C(=O)NC3)nc2ccccc21	61	2	3.1
				CCN1Cc2cccc(C(=O)N[C@@H](CCCNC(=N)CF)c3nc4c(OC)cccc4[nH]3)c2C1=O	107	12	32
10	24	3.3		N=C(CF)NCCC[C@H](NC(=O)c1cccc2c1C(=O)NC2)c1nc2ccccc2[nH]1			
				COc1cccc2c1nc([C@H](CCCNC(=N)CCl)NC(=O)c1cccc3c1C(=O)N(C1CC1)C3)n2C	4.7	1.1	6.7
